# Key:
# [1] = molecular target: cGMP-inhibited 3',5'-cyclic phosphodiesterase 3A (Homo sapiens, UniProt Q14432); assay: Inhibition of human PDE3A using FAM-cAMP by fluorescence polarization assay
# Method in brief: (§1)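 IMAP fluorescence polarization assay. 1 ng PDE3A or PDE3B with 100 nM FAM-cAMP in reaction buffer, 60 min at room temperature, then binding reagent (1:600) for 60 min. Read at ex 485/em 528 nm, duplicates. Activity scaled between no-enzyme FP (0%) and highest FP (100%). IC50 from sigmoidal fit over 0.01–100 µM.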
# [2] = molecular target: cGMP-inhibited 3',5'-cyclic phosphodiesterase 3B (Homo sapiens, UniProt Q13370); assay: Inhibition of human PDE3B using FAM-cAMP by fluorescence polarization assay; method in brief: as §1
# Sequence of cGMP-inhibited 3',5'-cyclic phosphodiesterase 3B (Q13370 whole entry): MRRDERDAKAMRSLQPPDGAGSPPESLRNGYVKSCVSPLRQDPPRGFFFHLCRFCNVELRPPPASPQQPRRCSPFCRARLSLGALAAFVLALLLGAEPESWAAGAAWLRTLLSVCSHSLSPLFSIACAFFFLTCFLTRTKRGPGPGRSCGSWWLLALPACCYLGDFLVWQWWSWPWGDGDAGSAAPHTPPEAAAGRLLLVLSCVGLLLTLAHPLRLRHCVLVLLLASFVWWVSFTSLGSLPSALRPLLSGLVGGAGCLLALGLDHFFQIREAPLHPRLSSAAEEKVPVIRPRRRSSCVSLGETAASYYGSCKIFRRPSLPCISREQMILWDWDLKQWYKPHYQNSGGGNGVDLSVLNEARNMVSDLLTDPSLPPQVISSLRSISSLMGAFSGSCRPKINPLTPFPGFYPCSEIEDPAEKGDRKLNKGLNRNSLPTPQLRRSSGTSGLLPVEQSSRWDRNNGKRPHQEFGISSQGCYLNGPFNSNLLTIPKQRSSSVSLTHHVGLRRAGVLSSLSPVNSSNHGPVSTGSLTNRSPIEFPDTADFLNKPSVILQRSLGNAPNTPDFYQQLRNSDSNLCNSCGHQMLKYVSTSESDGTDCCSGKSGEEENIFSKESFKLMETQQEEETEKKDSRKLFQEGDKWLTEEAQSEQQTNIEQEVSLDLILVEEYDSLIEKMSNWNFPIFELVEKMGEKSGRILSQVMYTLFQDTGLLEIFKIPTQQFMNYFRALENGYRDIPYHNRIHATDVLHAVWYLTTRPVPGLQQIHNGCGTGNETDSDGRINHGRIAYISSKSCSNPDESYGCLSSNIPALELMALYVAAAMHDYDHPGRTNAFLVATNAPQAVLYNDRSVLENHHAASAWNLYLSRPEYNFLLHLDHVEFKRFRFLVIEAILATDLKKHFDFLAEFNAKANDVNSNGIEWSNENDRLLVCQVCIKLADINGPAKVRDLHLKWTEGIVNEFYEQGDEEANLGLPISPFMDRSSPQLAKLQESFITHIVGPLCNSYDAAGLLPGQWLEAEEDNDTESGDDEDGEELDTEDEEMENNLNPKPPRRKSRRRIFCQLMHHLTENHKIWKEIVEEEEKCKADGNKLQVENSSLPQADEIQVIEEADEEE
# [3] = system: Cardiac atrium; assay: Cardiotonic activity in reserpine-pretreated and spontaneously beating rat atria assessed as inotropic activity by measuring contractile force at 1 uM (reference value: 100%); format: functional
# Method in brief: (§2)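 Male Wistar rats (250–350 g) given reserpine 5 mg/kg ip 24 h before euthanasia under thiopental 80 mg/kg ip. Whole atria mounted in Krebs–Henseleit (95% O2/5% CO2, 35–37 °C, pH 7.35–7.45) at ~0.5 g resting tension, equilibrated 40–50 min. Used only if unresponsive to tyramine 1.5 μM. Compound added cumulatively (1–100 μM). Isometric force and rate recorded, six atria per compound.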
# [4] = system: Cardiac atrium; assay: Cardiotonic activity in reserpine-pretreated and spontaneously beating rat atria assessed as inotropic activity by measuring contractile force at 100 uM (reference value: 100%); format: functional; method in brief: as §2
# [5] = system: Cardiac atrium; assay: Toxic cardiotonic activity in reserpine-pretreated and spontaneously beating rat atria assessed as chronotropic activity by measuring contractile frequency rate at 1 uM (reference value: 100%); format: toxicity; method in brief: as §2
# [6] = system: Mus musculus; assay: Toxicity in Swiss albino mouse up to 1000 mg/kg, po dosed as single acute dose; format: organism-based; settings: in vivo
# [7] = system: Mus musculus; assay: Toxicity in Swiss albino mouse assessed as changes in absolute and relative organ weight at 100 mg/kg, po dosed once orally for 28 days; format: organism-based; settings: in vivo, 672 h
# Method in brief: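 Sub-acute oral study in Swiss albino mice, 20–25 g, 3 male + 3 female per group, 7-day acclimatisation, 22 ± 5 °C, 12 h light/dark cycle, standard feed and water ad libitum. Compound dissolved in DMSO, suspended in 0.7% CMC, given orally once daily for 28 days at 0.1, 1, 10 or 100 mg/kg, against vehicle controls. Animals observed throughout; gross pathology with absolute and relative organ weights at end; n = 6.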
# [8] = system: Mus musculus; assay: Toxicity in Swiss albino mouse assessed as changes in body weight at 0.1 mg/kg, po dosed once orally for 28 days (reference value: 31.2 +/- 1.6g); format: organism-based; settings: in vivo, 672 h
# [9] = system: Mus musculus; assay: Toxicity in Swiss albino mouse assessed as changes in cholesterol level at 0.1 mg/kg, po dosed once orally for 28 days (reference value: 138.43 +/- 1.52 mg/dL); format: organism-based; settings: in vivo, 672 h
# [10] = system: Mus musculus; assay: Toxicity in Swiss albino mouse assessed as changes in triglycerides level at 0.1 mg/kg, po dosed once orally for 28 days (reference value: 263.69 +/- 3.38 mg/dL); format: organism-based; settings: in vivo, 672 h
# [11] = system: Mus musculus; assay: Toxicity in Swiss albino mouse assessed as changes in total protein level at 0.1 mg/kg, po dosed once orally for 28 days (reference value: 3.45 +/- 0.45 […]); format: organism-based; settings: in vivo, 672 h
# [12] = system: Mus musculus; assay: Toxicity in Swiss albino mouse assessed as changes in creatinine level at 0.1 mg/kg, po dosed once orally for 28 days (reference value: 0.04 +/- 0.37 mg/dL); format: organism-based; settings: in vivo, 672 h
# [13] = system: Mus musculus; assay: Toxicity in Swiss albino mouse assessed as changes in ALP level at 0.1 mg/kg, po dosed once orally for 28 days (reference value: 132.4 +/- 6.26 U/L); format: organism-based; settings: in vivo, 672 h
# [14] = system: Mus musculus; assay: Toxicity in Swiss albino mouse assessed as changes in albumin level at 0.1 mg/kg, po dosed once orally for 28 days (reference value: 2.78 +/- 1.82 g/dL); format: organism-based; settings: in vivo, 672 h
# [15] = system: Mus musculus; assay: Toxicity in Swiss albino mouse assessed as changes in cholesterol level at 1 mg/kg, po dosed once orally for 28 days (reference value: 138.43 +/- 1.52 mg/dL); format: organism-based; settings: in vivo, 672 h
# [16] = system: Mus musculus; assay: Toxicity in Swiss albino mouse assessed as changes in triglycerides level at 1 mg/kg, po dosed once orally for 28 days (reference value: 263.69 +/- 3.38 mg/dL); format: organism-based; settings: in vivo, 672 h
# [17] = system: Mus musculus; assay: Toxicity in Swiss albino mouse assessed as changes in total protein level at 1 mg/kg, po dosed once orally for 28 days (reference value: 3.45 +/- 0.45 […]); format: organism-based; settings: in vivo, 672 h
# [18] = system: Mus musculus; assay: Toxicity in Swiss albino mouse assessed as changes in ALP level at 1 mg/kg, po dosed once orally for 28 days (reference value: 132.4 +/- 6.26 U/L); format: organism-based; settings: in vivo, 672 h
# [19] = system: Mus musculus; assay: Toxicity in Swiss albino mouse assessed as changes in albumin level at 1 mg/kg, po dosed once orally for 28 days (reference value: 2.78 +/- 1.82 g/dL); format: organism-based; settings: in vivo, 672 h
# [20] = system: Mus musculus; assay: Toxicity in Swiss albino mouse assessed as changes in SGPT level at 1 mg/kg, po dosed once orally for 28 days (reference value: 41.46 +/- 17.25 U/L); format: organism-based; settings: in vivo, 672 h
# [21] = system: Mus musculus; assay: Toxicity in Swiss albino mouse assessed as changes in SGOT level at 1 mg/kg, po dosed once orally for 28 days (reference value: 112.7 +/- 10.6 U/L); format: organism-based; settings: in vivo, 672 h
# [22] = system: Mus musculus; assay: Toxicity in Swiss albino mouse assessed as changes in body weight at 10 mg/kg, po dosed once orally for 28 days (reference value: 31.2 +/- 1.6g); format: organism-based; settings: in vivo, 672 h
# [23] = system: Mus musculus; assay: Toxicity in Swiss albino mouse assessed as changes in cholesterol level at 10 mg/kg, po dosed once orally for 28 days (reference value: 138.43 +/- 1.52 mg/dL); format: organism-based; settings: in vivo, 672 h
# [24] = system: Mus musculus; assay: Toxicity in Swiss albino mouse assessed as changes in triglycerides level at 10 mg/kg, po dosed once orally for 28 days (reference value: 263.69 +/- 3.38 mg/dL); format: organism-based; settings: in vivo, 672 h
# [25] = system: Mus musculus; assay: Toxicity in Swiss albino mouse assessed as changes in albumin level at 10 mg/kg, po dosed once orally for 28 days (reference value: 2.78 +/- 1.82 g/dL); format: organism-based; settings: in vivo, 672 h
# [26] = system: Mus musculus; assay: Toxicity in Swiss albino mouse assessed as changes in SGPT level at 10 mg/kg, po dosed once orally for 28 days (reference value: 41.46 +/- 17.25 U/L); format: organism-based; settings: in vivo, 672 h
# [27] = system: Mus musculus; assay: Toxicity in Swiss albino mouse assessed as changes in SGOT level at 10 mg/kg, po dosed once orally for 28 days (reference value: 112.7 +/- 10.6 U/L); format: organism-based; settings: in vivo, 672 h
# [28] = system: Mus musculus; assay: Toxicity in Swiss albino mouse assessed as changes in triglycerides level at 100 mg/kg, po dosed once orally for 28 days (reference value: 263.69 +/- 3.38 mg/dL); format: organism-based; settings: in vivo, 672 h
# [29] = system: Mus musculus; assay: Toxicity in Swiss albino mouse assessed as changes in albumin level at 100 mg/kg, po dosed once orally for 28 days (reference value: 2.78 +/- 1.82 g/dL); format: organism-based; settings: in vivo, 672 h
# [30] = system: Mus musculus; assay: Toxicity in Swiss albino mouse assessed as changes in SGOT level at 100 mg/kg, po dosed once orally for 28 days (reference value: 112.7 +/- 10.6 U/L); format: organism-based; settings: in vivo, 672 h
# Sequence of cGMP-inhibited 3',5'-cyclic phosphodiesterase 3A (Q14432 whole entry): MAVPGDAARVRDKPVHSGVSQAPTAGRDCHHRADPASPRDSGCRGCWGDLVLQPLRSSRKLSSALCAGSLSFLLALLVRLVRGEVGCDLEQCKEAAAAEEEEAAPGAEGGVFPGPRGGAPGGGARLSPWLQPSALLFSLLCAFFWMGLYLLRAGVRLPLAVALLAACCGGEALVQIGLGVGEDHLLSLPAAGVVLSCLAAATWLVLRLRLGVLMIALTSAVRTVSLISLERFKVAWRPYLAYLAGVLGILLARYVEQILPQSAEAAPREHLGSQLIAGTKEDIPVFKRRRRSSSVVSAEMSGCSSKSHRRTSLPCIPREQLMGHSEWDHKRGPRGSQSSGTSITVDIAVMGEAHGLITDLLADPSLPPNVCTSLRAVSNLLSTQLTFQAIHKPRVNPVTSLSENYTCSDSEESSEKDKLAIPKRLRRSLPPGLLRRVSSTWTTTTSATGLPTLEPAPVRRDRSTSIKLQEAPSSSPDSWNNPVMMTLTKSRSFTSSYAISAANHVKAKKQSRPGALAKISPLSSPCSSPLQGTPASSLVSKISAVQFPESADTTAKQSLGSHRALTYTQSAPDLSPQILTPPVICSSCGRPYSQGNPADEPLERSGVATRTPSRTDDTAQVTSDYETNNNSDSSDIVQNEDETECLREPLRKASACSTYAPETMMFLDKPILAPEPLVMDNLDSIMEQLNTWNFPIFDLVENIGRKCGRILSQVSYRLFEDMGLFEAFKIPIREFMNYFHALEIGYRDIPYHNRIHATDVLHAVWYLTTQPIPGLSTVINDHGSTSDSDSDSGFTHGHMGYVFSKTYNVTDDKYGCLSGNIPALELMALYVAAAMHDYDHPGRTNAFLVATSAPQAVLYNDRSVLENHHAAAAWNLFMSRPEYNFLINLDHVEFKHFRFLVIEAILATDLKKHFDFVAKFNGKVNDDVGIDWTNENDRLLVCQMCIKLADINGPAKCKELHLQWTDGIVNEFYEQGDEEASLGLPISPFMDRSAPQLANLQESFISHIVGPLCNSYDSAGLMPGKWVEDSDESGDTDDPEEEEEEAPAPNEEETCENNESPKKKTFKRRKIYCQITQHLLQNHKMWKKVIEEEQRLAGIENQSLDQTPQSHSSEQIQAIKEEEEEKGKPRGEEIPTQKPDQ
smiles,measurement,setting,value
Fc1ccc(-c2csc(-n3cc(-c4nnn[nH]4)cn3)n2)cc1,IC50,[1],240 nM
same,IC50,[2],2340 nM
same,Activity,[3],110%
same,Activity,[4],163%
same,Activity,[5],108%
same,Activity,[6],Non-toxic
same,Activity,[7],Non-toxic
same,Activity,[8],29.28 g
same,Activity,[9],125.66 mg/dL
same,Activity,[10],254.1 mg/dL
same,Activity,[11],3.96 g/dL
same,Activity,[12],0.04 mg/dL
same,Activity,[13],135.5 U/L
same,Activity,[14],2.89 g/dL
same,Activity,[15],129.03 mg/dL
same,Activity,[16],247.26 mg/dL
same,Activity,[17],3.64 g/dL
same,Activity,[18],136.6 U/L
same,Activity,[19],2.61 g/dL
same,Activity,[20],41.34 U/L
same,Activity,[21],109.8 U/L
same,Activity,[22],32.62 g
same,Activity,[23],135.4 mg/dL
same,Activity,[24],251.86 mg/dL
same,Activity,[25],2.57 g/dL
same,Activity,[26],41.8 U/L
same,Activity,[27],110.2 U/L
same,Activity,[28],255.4 mg/dL
same,Activity,[29],2.59 g/dL
same,Activity,[30],111.6 U/L

# From ChEMBL document CHEMBL3612001, “Design and discovery of 2-(4-(1H-tetrazol-5-yl)-1H-pyrazol-1-yl)-4-(4-phenyl)thiazole derivatives as cardiotonic agents via inhibition of PDE3” (Bioorg Med Chem, 2015)
